Screening results from PubChem BioAssay.
The list is not random: actives were taken first. Their share in the collection is about 1.9%.
sPLA2-III inh – human group III sPLA2 inhibitors, primary screen, biochemical, QFRET, BODIPY PC-A2 liposome substrate; QFRET BODIPY PC-A2 liposome hydrolysis, fluorescence; inhibition, % at 12.2 µM; hit rate 0.56% among 370,000; Group 3 secretory phospholipase A2 (Homo sapiens), Q9NZ20;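 active = inhibition above mean plus 3 SD of compounds lying within the high and low control bounds, cut at about 19% in these data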
Target sequence (Q9NZ20 whole entry, looked up): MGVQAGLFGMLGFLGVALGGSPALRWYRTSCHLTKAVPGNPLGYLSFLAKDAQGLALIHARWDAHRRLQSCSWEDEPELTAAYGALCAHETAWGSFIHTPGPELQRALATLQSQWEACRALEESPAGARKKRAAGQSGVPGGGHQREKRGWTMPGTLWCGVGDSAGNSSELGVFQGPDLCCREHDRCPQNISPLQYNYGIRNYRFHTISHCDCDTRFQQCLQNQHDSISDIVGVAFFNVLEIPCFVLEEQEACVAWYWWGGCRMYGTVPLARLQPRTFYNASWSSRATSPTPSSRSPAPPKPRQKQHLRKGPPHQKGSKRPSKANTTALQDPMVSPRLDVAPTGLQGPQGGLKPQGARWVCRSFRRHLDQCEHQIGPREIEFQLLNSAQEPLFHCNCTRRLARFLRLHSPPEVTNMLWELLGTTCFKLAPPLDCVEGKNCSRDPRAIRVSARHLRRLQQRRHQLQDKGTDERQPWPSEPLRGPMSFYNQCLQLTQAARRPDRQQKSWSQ
TbMetRS inhib – T. brucei MetRS inhibitors, primary screen, biochemical, luminescence; purified T. brucei MetRS, ATP depletion, Kinase-Glo luminescence; inhibition, % at 11.9 µM; hit rate 0.4% among 360,000; AID 624268, 2012;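 active = inhibition above a per-plate cutoff of the control wells' mean inhibition plus 3 SD, cut at about 5.5% in these data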
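assay system = parasite MetRS enzyme | timing = 15 min preincubation, 2 h reaction, all 25 °C | evaluation = percent inhibition relative to median high and low control wells | medium = HEPES buffer containing pyrophosphatase, BSA, spermine, DTT | compound = single dose, 11.9 µM final nominal, 0.9% final DMSO | detection = Kinase-Glo luminescence, ATP depletion format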
PLC-beta3 inh – human PLC-beta3 inhibitors, primary screen, biochemical, fluorescence. 1-phosphatidylinositol 4,5-bisphosphate phosphodiesterase beta-3 (Homo sapiens), Q01970. Purified PLC-beta3, fluorogenic substrate. inhibition, % at 12.2 µM. hit rate 0.18% among 370,000
PLCg1 inh – PLC-gamma1 enzyme inhibitors, primary screen, biochemical, fluorescence, purified enzyme | AID 720700, 2013 | 1-phosphatidylinositol 4,5-bisphosphate phosphodiesterase gamma-1 (Homo sapiens), P19174 | hit rate 0.84% among 370,000 | inhibition, % at 12.2 µM | fluorogenic substrate; in the data active = inhibition above about 9.5%
PLCgamma1 ctr – PLC-gamma1 enzyme inhibitors, counter-screen for PLC-beta3 inhibitor project, biochemical, fluorescence; purified PLC-gamma1, fluorogenic substrate; shares compounds with PLCg1 inh; AID 743258, 2014; inhibition, % at 12.3 µM; hit rate 3.1% among 3,300; in the data active = inhibition above about 9.5%
PLCb3 confirm – PLC-beta3 inhibitor confirmation, biochemical, fluorescence, purified enzyme; shares compounds with PLCg1 inh; fluorogenic substrate fluorescence; inhibition, % at 12.3 µM; hit rate 1% among 3,300
Large screens that a line does not name were inactive (follow-up assays come after a bar, where shown). Rule as the data show it, unless noted: active = inhibition above about 11%; inactive = the rest.

NC(=O)c1cc(S(=O)(=O)NCCc2ccccc2)cs1	none
COC(=O)CSC1=C(C#N)C(=O)NC2(CCCCC2)S1	PLCg1 inh 16 | PLCgamma1 ctr inactive | PLCb3 confirm inactive
Cc1cccc(NC(=O)c2cc(S(=O)(=O)c3ccccc3)ccc2Cl)c1	PLCg1 inh 11 | PLCgamma1 ctr inactive | PLCb3 confirm inactive
O=C(CSc1nnc(COc2ccc(Cl)cc2)n1Cc1ccco1)Nc1ccc2c(c1)OCO2	none (no result: TbMetRS inhib)
Cc1ccccc1NS(=O)(=O)c1ccc(C)c(NS(C)(=O)=O)c1C	PLCg1 inh 9.9 | PLCgamma1 ctr inactive | PLCb3 confirm inactive
C=CCN1C(=O)[C@@H](CC(=O)NCCC(C)C)[C@]2(C(=O)OCC)CCCCC/C=C/12	none (no result: TbMetRS inhib)
C=CCn1c(SCc2c(Cl)cccc2Cl)nnc1-c1cccc(C)c1	none (no result: TbMetRS inhib)
CCOc1ccc(/C=C2\SC(=S)N(NS(=O)(=O)c3ccccc3)C2=O)cc1OC	none
O=C(O)C1C2C=CC(C3CC23)C1C(=O)O (stereo not given)	PLCg1 inh 10.1 | PLCgamma1 ctr inactive | PLCb3 confirm inactive
CC(C)CNC(=O)CC1Oc2ccccc2NC1=O (stereo not given)	none (no result: TbMetRS inhib)
CN(C)c1cccc(NC(=O)C2(C)CC2(Cl)Cl)c1 (stereo not given)	PLC-beta3 inh 16 | PLCgamma1 ctr inactive | PLCb3 confirm inactive
CC(C)COP(=O)(CNC(=O)CN1C(=O)c2ccccc2S1(=O)=O)OCC(C)C	PLCg1 inh 9.8 | PLCgamma1 ctr inactive | PLCb3 confirm inactive
COc1ccc(NC(=O)CSc2nnc(C)n2C2CC2)cc1S(=O)(=O)N1CCOCC1	PLCg1 inh 9.8 | PLCgamma1 ctr inactive | PLCb3 confirm inactive
OCCN=Cc1c(O)[nH]c2ccccc12	none
CCCCNC(=O)CN(c1cccc(F)c1)S(C)(=O)=O	none
COc1ccc(NC(=O)C(CCCCNC(=O)OC(C)(C)C)NC2(C(=O)NCCc3c[nH]c4ccccc34)CCCCC2)cc1 (stereo not given)	none (no result: TbMetRS inhib)
CCN1CCN(C(=O)CN(CCc2ccccc2)S(C)(=O)=O)CC1	PLCg1 inh 9.9 | PLCgamma1 ctr inactive | PLCb3 confirm inactive
CSc1nc(-c2ccc(Cl)cc2)nc(N)c1C#N	none
Cc1cc(=O)c2n(Cc3ccccc3Cl)nc[n+]2[nH]1	PLCg1 inh 14 | PLCgamma1 ctr inactive | PLCb3 confirm inactive
O=S1(=O)c2c(cccc2N2CCC[C@@H]2CO)O[C@@H]2CCN1C2	none (no result: TbMetRS inhib)
Cc1ccc(CN2CCC[C@]3(N[C@H](c4ccccc4)[C@@H]4C(=O)N(C)C(=O)[C@@H]43)C2=O)cc1	PLCg1 inh 12.2 | PLCgamma1 ctr inactive | PLCb3 confirm inactive
COC(=O)C1CN(Cc2ccccc2)CCS(=O)(=O)N1Cc1cn(Cc2ccc(C)cc2)nn1 (stereo not given)	none (no result: TbMetRS inhib)
O=C(NNC(=S)NC(=O)c1ccc(Br)cc1)c1cccc([N+](=O)[O-])c1	none
Cc1cc(Br)c(NC(=O)c2ccccc2[N+](=O)[O-])cc1C	none
C/C(CC(=O)Nc1ccccc1C)=N\NC(=O)Cc1csc(N)n1	PLCg1 inh 9.9 | PLCgamma1 ctr inactive | PLCb3 confirm inactive
O=C(O)CS(=O)CC(=O)Nc1cccc(C(F)(F)F)c1 (stereo not given)	PLCg1 inh 20 | PLCgamma1 ctr 25 | PLCb3 confirm inactive
COc1ccc(S(=O)(=O)N2CCC(N3CCCCC3)CC2)cc1	PLCg1 inh 9.7 | PLCgamma1 ctr inactive | PLCb3 confirm inactive
O=S(=O)(c1sccc1Br)n1c(CN2CCOCC2)nc2ccccc21	none (no result: TbMetRS inhib)
